Measurements: paper PMC10788905 (Journal of Medicinal Chemistry, 2023)
Where a name gives a salt, the structure may show the parent alone.

Key:
[1] = test system: human ether-a-go-go-related gene (hERG) potassium channel; conditions: cited from earlier work
[2] = test system: xenograft models; conditions: doses lower than 50 mg/kg (ip daily); cited from earlier work
[3] = test system: breast cancer BT-474; conditions: after 72 h treatment; cited from earlier work
[4] = Liver microsomal stability, mouse and human, UDPGA; format: in vitro ADME; conditions: for m,h-LM % at 120 min / m,h-LM t1/2: mouse and human liver microsomes; for m,h-LM % at 120 min: UDPGA, compound remaining at 120 min; for half-life at 4.6 μM: mouse and human, liver microsomes with alamethicin, pH 7.5; for m,h-LM t1/2: UDPGA cofactor
How it was run: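 Phase II: compound from a 10 mM DMSO stock (4.6 μM final) was preincubated 15 min at 37 °C with mouse or human liver microsomes plus alamethicin in 0.1 M Tris-HCl pH 7.5, 10% DMSO. UDPGA, D-saccharic acid lactone and MgCl₂ were added and incubated 2 h at 37 °C. Samples at 0–120 min were quenched in cold MeCN with internal standard. No-cofactor matrix controls were run. Mean of ≥2 experiments, duplicates.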

[5] = test system: melanoma A375 cells expressing GFP-LC3; assay: GFP-LC3 reporter autophagy assay; format: cell-based, human; conditions: 24 h treatment; for GFP-LC3-positive autophagosomes (fluorescent dots per cell): different concentrations
How it was run: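 A375 melanoma cells were stably transfected with EGFP-LC3B and G418-selected; the clone used was validated with 10 μM chloroquine. Cells on glass-bottom plates were exposed to varied compound concentrations for 24 h, fixed in 4% PFA and Hoechst 33342-stained. GFP-LC3 perinuclear dots per cell were counted by fluorescence microscopy, ten fields per dose, four independent replicates.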

[6] = test system: several tumor cell lines; conditions: cited from earlier work
[7] = Tolerability studies; format: in vivo, female CD1 mice; conditions: for reduction in body weight: after 8 days
How it was run: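 Female CD1 mice (8–9 weeks, 4-day acclimation), 3 per group, received ip compound in saline; controls got saline ip daily. Regimens: 138 μmol/kg daily or every other day; 69 μmol/kg daily or 3 days on/2 off, over an 8-day period. Behavior, body weight, food and water intake were recorded daily. Weight on the pre-treatment day was set to 100%.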

[8] = test system: A375 xenografts; assay: A375 subcutaneous xenograft model; format: in vivo, female NMRI-Foxn1nu mice
[9] = test system: BT-474 cells; assay: Apoptosis in BT-474; format: cell-based, human; conditions: BT-474, different concentrations, 24 h
How it was run: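 Poly-caspase activity detected with a live-cell red/green caspase apoptosis detection kit. Cleaved PARP measured by immunoblot in TBS-T with 5% BSA: primary antibody 1:2000, GAPDH loading control 1:100000, HRP-conjugated secondaries 1:10000.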

[10] = 30 mg/kg ip, 3/5 d schedule, day 15

What does the source list for CCN(CC)CCCC(C)Nc1ccnc2cc(Cl)ccc12 (stereo not shown) [CQ, Chloroquine]?
concentrations blocking hERG activity [1]: single-digit; efficacy in xenograft models [2]: completely ineffective

With CN1CCN(Cc2cc(CNC3(c4ccccc4F)CCCC3)ccc2O)CC1 [Compound 1a, 4-[[[1-(2-fluorophenyl)cyclopentyl]amino]methyl]-2-[(4-methylpiperazin-1-yl)methyl]phenol] as the compound, how does the IC50 [3] read?
The IC50 was 30.1 µM.

Which “m,h-LM % at 120 min” value [4] does the source give for CN1CCC(Cc2cccc(CNC3(c4ccc(F)cc4)CCCC3)c2)CC1 [Compound 1e] here?
Its value is over 95%.

And the half-life at 4.6 μM [4]?
Its half-life at 4.6 μM is over 2 h.

What about the “GFP-LC3-positive autophagosomes (fluorescent dots per cell)” value [5] of the same compound?
The value was “dose-dependent accumulation”.

And the IC50 [3]?
Its IC50 is 2.1 µM.

What about the “in vitro anticancer activity, times higher than CQ” value [6] of the same compound?
The value was “up to 50 times”.

With COc1cc(F)ccc1C1(NCc2cccc(CC3CCN(C)CC3)c2)CCCC1 [Compound 5, 1-(4-Fluoro-2-methoxy-phenyl)-N-[[3-[(1-methyl-4-piperidyl)methyl]phenyl]methyl]cyclopentanamine Dihydrochloride] as the compound, how does the “m,h-LM % at 120 min” value [4] read?
Its value is over 95%.

What about the half-life at 4.6 μM [4] of the same compound?
The half-life at 4.6 μM was over 2 h.

Which results are given for CN1CCC(Cc2cccc(CNC3(c4ccc(F)cc4O)CCCC3)c2)CC1 [Compound 6, 5-Fluoro-2-[1-[[3-[(1-methyl-4-piperidyl)methyl]phenyl]methylamino]cyclopentyl]phenol Dihydrochloride]?
m,h-LM % at 120 min [4]: > 95%; half-life at 4.6 μM [4]: > 2 h

For CN1CCC(Cc2cccc(CNC3(c4ccc(F)c(F)c4)CCCC3)c2)CC1 [Compound 7, 1-(3,4-Difluorophenyl)-N-[[3-[(1-methyl-4-piperidyl)methyl]phenyl]methyl]cyclopentanamine;dihydrochloride], which “m,h-LM % at 120 min” value [4] is on record?
Its value is over 95%.

And the half-life at 4.6 μM [4]?
The half-life at 4.6 μM was over 2 h.

For COc1cc(C2(NCc3cccc(CC4CCN(C)CC4)c3)CCCC2)ccc1F [Compound 9, 1-(4-Fluoro-3-methoxy-phenyl)-N-[[3-[(1-methyl-4-piperidyl)methyl]phenyl]methyl]cyclopentanamine Dihydrochloride], which “m,h-LM % at 120 min” value [4] is on record?
Its value is over 95%.

What about the half-life at 4.6 μM [4] of the same compound?
Its half-life at 4.6 μM is over 2 h.

Which “m,h-LM % at 120 min” value [4] does the source give for CN1CCC(Cc2cccc(CNC3(c4ccc(F)c(O)c4)CCCC3)c2)CC1 [Compound 10, 2-Fluoro-5-[1-[[3-[(1-methyl-4-piperidyl)methyl]phenyl]methylamino]cyclopentyl]phenol Dihydrochloride] here?
Its value is over 95%.

For CN1CCC(Cc2cc(CNC3(c4ccc(F)cc4)CCCC3)ccc2F)CC1 [Compound 11, N-[[4-Fluoro-3-[(1-methyl-4-piperidyl)methyl]phenyl]methyl]-1-(4-fluorophenyl)cyclopentanamine Dihydrochloride], which half-life at 4.6 μM [4] is on record?
Its half-life at 4.6 μM is over 2 h.

Which half-life at 4.6 μM [4] does the source give for CN1CCC(Cc2cc(CNC3(c4ccc(F)cc4)CCCC3)ccc2O)CC1 [Compound 12, 4-[[[1-(4-Fluorophenyl)cyclopentyl]amino]methyl]-2-[(1-methyl-4-piperidyl)methyl]phenol Dihydrochloride] here?
Its half-life at 4.6 μM is over 2 h.

With CN1CCC(Cc2ccc(F)c(CNC3(c4ccc(F)cc4)CCCC3)c2)CC1 [Compound 14, N-[[2-Fluoro-5-[(1-methyl-4-piperidyl)methyl]phenyl]methyl]-1-(4-fluorophenyl)cyclopentanamine Dihydrochloride] as the compound, how does the half-life at 4.6 μM [4] read?
The half-life at 4.6 μM was over 2 h.

With CN1CCC(Cc2ccc(O)c(CNC3(c4ccc(F)cc4)CCCC3)c2)CC1 [Compound 15, 2-[[[1-(4-Fluorophenyl)cyclopentyl]amino]methyl]-4-[(1-methyl-4-piperidyl)methyl]phenol Dihydrochloride] as the compound, how does the half-life at 4.6 μM [4] read?
Its half-life at 4.6 μM is over 2 h.

For CN1CCC(Cc2cc(CNC3(c4ccc(F)cc4)CCCC3)c(F)cc2F)CC1 [Compound 16, N-[[2,4-Difluoro-5-[(1-methyl-4-piperidyl)methyl]phenyl]methyl]-1-(4-fluorophenyl)cyclopentanamine Dihydrochloride], which half-life at 4.6 μM [4] is on record?
Its half-life at 4.6 μM is over 2 h.

Which half-life at 4.6 μM [4] does the source give for CN1CC2(CC(Cc3cccc(CNC4(c5ccc(F)cc5)CCCC4)c3)C2)C1 [Compound 21, 1-(4-Fluorophenyl)-N-[[3-[(2-methyl-2-azaspiro[3.3]heptan-6-yl)methyl]phenyl]methyl]cyclopentanamine Dihydrochloride] here?
The half-life at 4.6 μM was over 2 h.

For COc1cc(F)ccc1C1(NCc2ccc(F)c(CC3CCN(C)CC3)c2)CCCC1 [Compound 22, 1-(4-Fluoro-2-methoxy-phenyl)-N-[[4-fluoro-3-[(1-methyl-4-piperidyl)methyl]phenyl]methyl]cyclopentanamine Dihydrochloride], which half-life at 4.6 μM [4] is on record?
The half-life at 4.6 μM was over 2 h.

Which “m,h-LM t1/2” value [4] does the source give for Fc1ccc(C2(NCc3ccc(F)c(CC4CCNCC4)c3)CCCC2)cc1 [Compound 24, 1-(4-Fluorophenyl)-N-[[4-fluoro-3-(4-piperidylmethyl)phenyl]methyl]cyclopentanamine Dihydrochloride] here?
The value was over 2 h.

And the half-life at 4.6 μM [4]?
Its half-life at 4.6 μM is over 2 h.

What about the “increase in fluorescent dots compared with 1e” value ([5]; all the doses tested) of the same compound?
The value was “significantly higher increase”.

What about the “GFP-LC3-positive autophagosomes (fluorescent dots per cell)” value [5] of the same compound?
Its value is “dose-dependent accumulation”.

And the “reduction in body weight” value ([7]; 69 μmol/kg (31 mg/kg) ip daily)?
Its value is at most 5%.

And the “tolerability (body weight, water and food intake)” value ([7]; 69 μmol/kg (31 mg/kg) ip, 3/5 d schedule, 15-day period)?
The value was “well tolerated”.

What about the “signs of arched backs and lethargy” value ([7]; 138 μmol/kg (62 mg/kg) ip daily) of the same compound?
Its value is “did not observe clear signs of arched backs and lethargy”.

What about the animal body weight ([7]; 138 μmol/kg (62 mg/kg) ip daily, after 2 days of treatment) of the same compound?
Its animal body weight is “significantly reduced”.

What about the “reduction in body weight” value ([7]; 138 μmol/kg (62 mg/kg) ip every other day) of the same compound?
Its value is at most 5%.

What about the “tumor expression of REV-ERB target genes BMAL1 and PEPCK” value ([8]; 30 mg/kg ip for 2 days, tumors collected after 48 h, versus control) of the same compound?
Its value is “significantly higher expression”.

And the “average tumor volume (excised tumors)” value [8, 10]?
Its value is 307.7 mm^3.

What about the average tumor weight [8, 10] of the same compound?
The average tumor weight was 0.365 g.

What about the “effects on body weight” value ([8]; 30 mg/kg ip, 3/5 d schedule, mice bearing A375 xenografts) of the same compound?
The value was “negligible effects”.

And the “caspase-activity and cleaved PARP protein levels” value [9]?
The value was “dose-dependent induction”.

For Fc1ccc(C2(NCc3cc(CC4CCNCC4)ccc3F)CCCC2)cc1 [Compound 25, 1-(4-Fluorophenyl)-N-[[2-fluoro-5-(4-piperidylmethyl)phenyl]methyl]cyclopentanamine Dihydrochloride], which “m,h-LM t1/2” value [4] is on record?
Its value is over 2 h.

With CCN(CCO)CCCC(C)Nc1ccnc2cc(Cl)ccc12 (stereo not shown) [HCQ, hydroxychloroquine] as the compound, how does the “concentrations blocking hERG activity” value [1] read?
The value was “single-digit”.
